ChEMBL document CHEMBL4340529, “Selective degradation of CDK6 by a palbociclib based PROTAC” (Bioorg Med Chem Lett, 2019)
Calls of active or inactive are those of the source. The calls are words filed in the database; no cut-off is given here.

Experiments:
[1] = biological target: T1, Protein cereblon/Cyclin-dependent kinase 6 (Homo sapiens) (UniProt Q00534+Q96SW2); assay: Induction of CRBN-mediated CDK6 degradation in human MIAPaCa2 cells at 0.5 uM measured after 4 hrs by western blot analysis; format: cell-based
T1 sequence (Q00534 whole entry, looked up): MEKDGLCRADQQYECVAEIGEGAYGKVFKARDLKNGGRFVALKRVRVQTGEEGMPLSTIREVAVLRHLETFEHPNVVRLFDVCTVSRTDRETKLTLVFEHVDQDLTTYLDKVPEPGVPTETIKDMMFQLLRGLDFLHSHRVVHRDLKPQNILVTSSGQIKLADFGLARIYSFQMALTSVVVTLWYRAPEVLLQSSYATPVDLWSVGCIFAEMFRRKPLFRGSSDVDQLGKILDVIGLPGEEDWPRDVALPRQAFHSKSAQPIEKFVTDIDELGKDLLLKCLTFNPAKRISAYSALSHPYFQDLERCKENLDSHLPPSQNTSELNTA
T1 sequence (Q96SW2 whole entry, looked up): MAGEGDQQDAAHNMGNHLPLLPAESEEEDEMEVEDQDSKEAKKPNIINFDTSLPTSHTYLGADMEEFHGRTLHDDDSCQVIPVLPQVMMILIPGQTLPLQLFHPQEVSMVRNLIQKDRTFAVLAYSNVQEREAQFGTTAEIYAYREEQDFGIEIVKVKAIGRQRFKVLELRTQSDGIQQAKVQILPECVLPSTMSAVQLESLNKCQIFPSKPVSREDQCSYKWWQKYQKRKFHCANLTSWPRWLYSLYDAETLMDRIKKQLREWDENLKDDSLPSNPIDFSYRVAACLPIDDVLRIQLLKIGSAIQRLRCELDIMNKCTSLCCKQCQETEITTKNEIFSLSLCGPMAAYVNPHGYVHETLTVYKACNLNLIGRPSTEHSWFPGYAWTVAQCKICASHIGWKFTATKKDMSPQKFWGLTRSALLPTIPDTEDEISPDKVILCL
Procedure, shortened: (§1)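 MiaPaCa2 cells treated with degrader analogs at 0.5 μM for 4 h; lysates analysed by Western blot for CDK4, CDK6 and RB.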

[2] = biological target: T2, Protein cereblon/Cyclin-dependent kinase 4 (Homo sapiens) (UniProt P11802+Q96SW2); assay: Induction of CRBN-mediated CDK4 degradation in human MIAPaCa2 cells at 0.5 uM measured after 4 hrs by western blot analysis; format: cell-based; procedure, shortened: as §1
T2 sequence (P11802 2-303 limits assumed): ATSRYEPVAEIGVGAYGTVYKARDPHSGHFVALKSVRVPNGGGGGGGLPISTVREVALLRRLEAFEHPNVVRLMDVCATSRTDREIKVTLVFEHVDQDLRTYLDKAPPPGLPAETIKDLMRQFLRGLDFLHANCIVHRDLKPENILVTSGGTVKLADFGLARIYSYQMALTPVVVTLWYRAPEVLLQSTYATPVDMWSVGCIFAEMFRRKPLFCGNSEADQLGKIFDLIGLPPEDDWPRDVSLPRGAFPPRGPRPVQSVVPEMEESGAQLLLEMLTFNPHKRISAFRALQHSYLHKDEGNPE
T2 sequence (Q96SW2 whole entry partner): as the sequence (Q96SW2 whole entry, looked up) above

[3] = biological target: Protein cereblon/Cyclin-dependent kinase 2 (Homo sapiens) (UniProt P24941+Q96SW2); assay: Induction of CRBN-mediated CDK2 degradation in human MIAPaCa2 cells at 0.5 uM measured after 24 hrs by western blot analysis; format: cell-based
Procedure, shortened: (§2)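 MiaPaCa2 cells exposed to 0.5 μM of each degrader analog for 24 h; lysates immunoblotted for CDK2, CDK5, CDK7 and CDK9 within a kinase panel.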

[4] = biological target: Protein cereblon/Cyclin-dependent kinase 5 (Homo sapiens) (UniProt Q00535+Q96SW2); assay: Induction of CRBN-mediated CDK5 degradation in human MIAPaCa2 cells at 0.5 uM measured after 24 hrs by western blot analysis; format: cell-based; procedure, shortened: as §2
Chain of Protein cereblon/Cyclin-dependent kinase 5 (Homo sapiens) (Q00535 whole entry, looked up): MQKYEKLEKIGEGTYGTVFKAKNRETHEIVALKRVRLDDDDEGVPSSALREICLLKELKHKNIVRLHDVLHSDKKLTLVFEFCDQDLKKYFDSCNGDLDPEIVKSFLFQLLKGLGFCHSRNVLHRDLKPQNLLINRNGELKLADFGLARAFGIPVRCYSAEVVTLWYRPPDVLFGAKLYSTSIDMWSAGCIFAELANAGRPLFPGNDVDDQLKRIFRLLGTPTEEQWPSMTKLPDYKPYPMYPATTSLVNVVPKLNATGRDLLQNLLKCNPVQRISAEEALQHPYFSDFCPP
Chain of Protein cereblon/Cyclin-dependent kinase 5 (Homo sapiens) (Q96SW2 whole entry, looked up): as the sequence (Q96SW2 whole entry, looked up) above

[5] = biological target: Protein cereblon/Cyclin-dependent kinase 7 (Homo sapiens) (UniProt P50613+Q96SW2); assay: Induction of CRBN-mediated CDK7 degradation in human MIAPaCa2 cells at 0.5 uM measured after 24 hrs by western blot analysis; format: cell-based; procedure, shortened: as §2
Chain of Protein cereblon/Cyclin-dependent kinase 7 (Homo sapiens) (P50613 whole entry, looked up): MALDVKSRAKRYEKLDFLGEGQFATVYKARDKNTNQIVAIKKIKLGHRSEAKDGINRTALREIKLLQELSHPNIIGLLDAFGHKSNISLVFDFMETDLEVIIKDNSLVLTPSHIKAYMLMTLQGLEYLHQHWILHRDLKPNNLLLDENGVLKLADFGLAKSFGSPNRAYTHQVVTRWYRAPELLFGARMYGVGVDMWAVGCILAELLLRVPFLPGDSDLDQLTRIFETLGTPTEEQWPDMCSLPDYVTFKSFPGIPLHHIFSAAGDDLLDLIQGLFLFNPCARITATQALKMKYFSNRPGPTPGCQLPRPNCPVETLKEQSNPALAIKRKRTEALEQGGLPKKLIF
Chain of Protein cereblon/Cyclin-dependent kinase 7 (Homo sapiens) (Q96SW2 whole entry, looked up): as the sequence (Q96SW2 whole entry, looked up) above

[6] = biological target: Protein cereblon/Cyclin-dependent kinase 9 (Homo sapiens) (UniProt P50750+Q96SW2); assay: Induction of CRBN-mediated CDK9 degradation in human MIAPaCa2 cells at 0.5 uM measured after 24 hrs by western blot analysis; format: cell-based; procedure, shortened: as §2
Chain of Protein cereblon/Cyclin-dependent kinase 9 (Homo sapiens) (P50750 whole entry, looked up): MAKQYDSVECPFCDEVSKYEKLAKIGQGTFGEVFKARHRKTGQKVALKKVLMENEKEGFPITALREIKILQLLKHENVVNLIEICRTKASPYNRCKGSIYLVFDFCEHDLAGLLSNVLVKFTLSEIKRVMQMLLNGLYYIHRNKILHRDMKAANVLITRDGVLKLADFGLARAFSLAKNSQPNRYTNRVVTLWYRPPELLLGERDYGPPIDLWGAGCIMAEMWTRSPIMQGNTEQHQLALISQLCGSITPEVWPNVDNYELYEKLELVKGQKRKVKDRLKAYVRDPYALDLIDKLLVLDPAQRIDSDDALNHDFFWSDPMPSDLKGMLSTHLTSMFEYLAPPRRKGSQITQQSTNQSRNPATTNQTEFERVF
Chain of Protein cereblon/Cyclin-dependent kinase 9 (Homo sapiens) (Q96SW2 whole entry, looked up): as the sequence (Q96SW2 whole entry, looked up) above

[7] = biological target: Protein cereblon/Retinoblastoma-associated protein (Homo sapiens) (UniProt P06400+Q96SW2); assay: Induction of CRBN-mediated RB degradation in human MIAPaCa2 cells at 0.5 uM measured after 4 hrs by western blot analysis; format: cell-based; procedure, shortened: as §1
Chain of Protein cereblon/Retinoblastoma-associated protein (Homo sapiens) (P06400 whole entry, looked up): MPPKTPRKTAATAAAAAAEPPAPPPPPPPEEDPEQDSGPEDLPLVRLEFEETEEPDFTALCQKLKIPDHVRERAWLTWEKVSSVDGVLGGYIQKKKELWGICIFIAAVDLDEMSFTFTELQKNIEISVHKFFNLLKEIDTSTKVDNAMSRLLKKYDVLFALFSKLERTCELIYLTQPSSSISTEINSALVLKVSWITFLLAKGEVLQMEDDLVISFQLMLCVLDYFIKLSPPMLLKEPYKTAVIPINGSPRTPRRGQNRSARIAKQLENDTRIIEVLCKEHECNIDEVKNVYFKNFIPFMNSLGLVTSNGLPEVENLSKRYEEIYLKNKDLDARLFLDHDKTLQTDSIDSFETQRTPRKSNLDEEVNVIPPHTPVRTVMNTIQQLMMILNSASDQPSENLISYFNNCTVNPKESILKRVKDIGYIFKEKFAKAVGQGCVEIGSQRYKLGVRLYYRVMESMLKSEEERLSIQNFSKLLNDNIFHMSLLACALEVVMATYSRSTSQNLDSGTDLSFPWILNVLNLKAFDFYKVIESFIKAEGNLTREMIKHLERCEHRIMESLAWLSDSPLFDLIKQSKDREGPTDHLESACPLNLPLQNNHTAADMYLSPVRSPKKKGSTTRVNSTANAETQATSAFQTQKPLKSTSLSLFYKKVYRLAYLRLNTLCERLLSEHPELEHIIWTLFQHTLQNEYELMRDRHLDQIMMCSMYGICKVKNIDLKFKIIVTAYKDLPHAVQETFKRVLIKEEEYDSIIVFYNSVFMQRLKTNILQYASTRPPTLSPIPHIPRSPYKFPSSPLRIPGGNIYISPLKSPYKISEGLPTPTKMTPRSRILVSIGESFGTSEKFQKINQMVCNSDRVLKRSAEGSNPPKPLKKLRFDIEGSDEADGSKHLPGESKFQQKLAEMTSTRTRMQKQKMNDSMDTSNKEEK
Chain of Protein cereblon/Retinoblastoma-associated protein (Homo sapiens) (Q96SW2 whole entry, looked up): as the sequence (Q96SW2 whole entry, looked up) above

[8] = biological target: Protein cereblon/Cyclin-dependent kinase 6/G1/S-specific cyclin-D3 (Homo sapiens) (UniProt P30281+Q00534+Q96SW2); assay: Induction of CRBN-mediated CDK6/cyclin D3 (unknown origin) degradation; format: protein assay
Chain of Protein cereblon/Cyclin-dependent kinase 6/G1/S-specific cyclin-D3 (Homo sapiens) (P30281 whole entry, looked up): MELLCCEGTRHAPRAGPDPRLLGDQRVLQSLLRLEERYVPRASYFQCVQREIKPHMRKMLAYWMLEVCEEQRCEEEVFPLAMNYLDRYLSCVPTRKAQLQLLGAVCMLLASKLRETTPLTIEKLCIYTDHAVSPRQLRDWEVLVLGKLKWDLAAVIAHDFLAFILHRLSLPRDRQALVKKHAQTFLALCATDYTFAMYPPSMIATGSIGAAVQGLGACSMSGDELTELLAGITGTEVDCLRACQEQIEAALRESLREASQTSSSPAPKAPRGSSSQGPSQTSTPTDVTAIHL
Chain of Protein cereblon/Cyclin-dependent kinase 6/G1/S-specific cyclin-D3 (Homo sapiens) (Q00534 whole entry, looked up): as the sequence (Q00534 whole entry, looked up) above
Chain of Protein cereblon/Cyclin-dependent kinase 6/G1/S-specific cyclin-D3 (Homo sapiens) (Q96SW2 whole entry, looked up): as the sequence (Q96SW2 whole entry, looked up) above

[9] = biological target: T1, Protein cereblon/Cyclin-dependent kinase 6 (Homo sapiens); assay: Induction of CRBN-mediated CDK6 degradation in human MIAPaCa2 cells at 0.15 to 5 uM measured after 4 hrs by Western blot analysis; format: cell-based
[10] = biological target: T1, Protein cereblon/Cyclin-dependent kinase 6 (Homo sapiens); assay: Induction of CRBN-mediated CDK6 degradation in human MIAPaCa2 cells at 0.1 uM measured after 4 hrs by Western blot analysis; format: cell-based
Procedure, shortened: (§3)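 Dose-response in MiaPaCa2 cells: graded degrader concentrations for 4 h and for 24 h; CDK4 and CDK6 read by immunoblot.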

[11] = biological target: T1, Protein cereblon/Cyclin-dependent kinase 6 (Homo sapiens); assay: Induction of CRBN-mediated CDK6 degradation in human MIAPaCa2 cells at 0.1 uM measured after 24 hrs by western blot analysis; format: cell-based; procedure, shortened: as §3
[12] = biological target: T2, Protein cereblon/Cyclin-dependent kinase 4 (Homo sapiens); assay: Induction of CRBN-mediated CDK4 degradation in human MIAPaCa2 cells at 0.1 uM measured after 4 hrs by western blot analysis; format: cell-based; procedure, shortened: as §3
[13] = biological target: T2, Protein cereblon/Cyclin-dependent kinase 4 (Homo sapiens); assay: Induction of CRBN-mediated CDK4 degradation in human MIAPaCa2 cells at 0.1 uM measured after 24 hrs by western blot analysis; format: cell-based; procedure, shortened: as §3
[14] = biological target: T1, Protein cereblon/Cyclin-dependent kinase 6 (Homo sapiens); assay: Induction of CRBN-mediated CDK6 degradation in human HPNE cells at 0.1 uM measured after 4 hrs by Western blot analysis; format: cell-based
Procedure, shortened: (§4)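 HPNE cells given a range of degrader concentrations and harvested at 4 h and at 24 h; CDK4 and CDK6 levels read by Western blot.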

[15] = biological target: T1, Protein cereblon/Cyclin-dependent kinase 6 (Homo sapiens); assay: Induction of CRBN-mediated CDK6 degradation in human HPNE cells at 0.1 uM measured after 24 hrs by western blot analysis; format: cell-based; procedure, shortened: as §4
[16] = biological target: T2, Protein cereblon/Cyclin-dependent kinase 4 (Homo sapiens); assay: Induction of CRBN-mediated CDK4 degradation in human HPNE cells at 0.1 uM measured after 4 hrs by western blot analysis; format: cell-based; procedure, shortened: as §4
[17] = biological target: T2, Protein cereblon/Cyclin-dependent kinase 4 (Homo sapiens); assay: Induction of CRBN-mediated CDK4 degradation in human HPNE cells at 0.1 uM measured after 24 hrs by western blot analysis; format: cell-based; procedure, shortened: as §4
[18] = biological target: T1, Protein cereblon/Cyclin-dependent kinase 6 (Homo sapiens); assay: Induction of CRBN-mediated CDK6 degradation in human MIAPaCa2 cells at 5 to 10 uM measured after 4 hrs by western blot analysis; format: cell-based
[19] = biological target: T1, Protein cereblon/Cyclin-dependent kinase 6 (Homo sapiens); assay: Induction of CRBN-mediated CDK6 degradation in human HPNE cells at 5 to 10 uM measured after 4 hrs by Western blot analysis; format: cell-based
[20] = biological target: T1, Protein cereblon/Cyclin-dependent kinase 6 (Homo sapiens); assay: Induction of CRBN-mediated CDK6 degradation in human MIAPaCa2 cells at 500 nM by Western blot analysis; format: cell-based; conditions: TDE = time-dependent effect
[21] = biological target: T1, Protein cereblon/Cyclin-dependent kinase 6 (Homo sapiens); assay: Induction of CRBN-mediated CDK6 degradation in human HPNE cells at 500 nM by Western blot analysis; format: cell-based; conditions: TDE = time-dependent effect
[22] = biological target: T1, Protein cereblon/Cyclin-dependent kinase 6 (Homo sapiens); assay: Induction of CRBN-mediated CDK6 degradation in human MIAPaCa2 cells at 1 uM measured after 24 hrs by western blot analysis; format: cell-based
[23] = biological target: T1, Protein cereblon/Cyclin-dependent kinase 6 (Homo sapiens); assay: Induction of CRBN-mediated CDK6 degradation in human MIAPaCa2 cells at 1 uM measured after 24 hrs in presence of palbociclib by western blot analysis; format: cell-based
Procedure, shortened: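 Competition test: MiaPaCa2 cells incubated 24 h with palbociclib 10 µM, degrader 1 µM, or both together; lysates probed for CDK4 and CDK6 by Western blot.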

[24] = biological target: T1, Protein cereblon/Cyclin-dependent kinase 6 (Homo sapiens); assay: Induction of CRBN-mediated CDK6 degradation in human MIAPaCa2 cells at 1 uM measured after 24 hrs in presence of pomalidomide by Western blot analysis; format: cell-based
Procedure, shortened: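 CRBN-ligand competition in MiaPaCa2 cells: pomalidomide 0.1–10 µM given alone or with degrader 1 µM for 24 h; lysates immunoblotted for CDK6.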

[25] = biological target: T1, Protein cereblon/Cyclin-dependent kinase 6 (Homo sapiens); assay: Induction of CRBN-mediated CDK6 degradation in human MIAPaCa2 cells at 1 uM measured after 8 hrs in presence of proteasome inhibitor MG132 by Western blot analysis; format: cell-based
[26] = Induction of CRBN-mediated CDK4/cyclin D1 (unknown origin) degradation; conditions: Homo sapiens

SMILES: CC(=O)c1c(C)c2cnc(Nc3ccc(N4CCN(CC(=O)NCCCOCCOCCOCCCNc5cccc6c5C(=O)N(C5CCC(=O)NC5=O)C6=O)CC4)cn3)nc2n(C2CCCC2)c1=O (stereo not drawn)
- Activity [1]: Active
- Activity [2]: inactive
- Activity [3]: inactive
- Activity [4]: inactive
- Activity [5]: inactive
- Activity [6]: inactive
- Activity [7]: inactive
- Activity [8]: 6.61 nM
- Activity [9]: Active
- Activity [10]: Active
- Activity [11]: Active
- Activity [12]: inactive
- Activity [13]: inactive
- Activity [14]: Active
- Activity [15]: Active
- Activity [16]: inactive
- Activity [17]: inactive
- Activity [18]: Active
- Activity [19]: Active
- Activity [20]: Tde
- Activity [21]: Tde
- Activity [22]: Active
- Activity [23]: inactive
- Activity [24]: inactive
- Activity [25]: inactive
- Activity [26]: < 1.5 nM

SMILES: CC(=O)c1c(C)c2cnc(Nc3ccc(N4CCN(CC(=O)NCCCCCCCCNc5cccc6c5C(=O)N(C5CCC(=O)NC5=O)C6=O)CC4)cn3)nc2n(C2CCCC2)c1=O (stereo not drawn)
- Activity [1]: Active

SMILES: CC(=O)c1c(C)c2cnc(Nc3ccc(N4CCN(CCOCCOCCOc5cccc6c5C(=O)N(C5CCC(=O)NC5=O)C6=O)CC4)cn3)nc2n(C2CCCC2)c1=O (stereo not drawn)
- Activity [1]: Active
- Activity [2]: Active

SMILES: CC(=O)c1c(C)c2cnc(Nc3ccc(N4CCN(CCCCCC(=O)Nc5cccc6c5C(=O)N(C5CCC(=O)NC5=O)C6=O)CC4)cn3)nc2n(C2CCCC2)c1=O (stereo not drawn)
- Activity [1]: Active
- Activity [2]: Active

SMILES: CC(=O)c1c(C)c2cnc(Nc3ccc(N4CCN(CC(=O)NCCCCNc5cccc6c5C(=O)N(C5CCC(=O)NC5=O)C6=O)CC4)cn3)nc2n(C2CCCC2)c1=O (stereo not drawn)
- Activity [1]: Active
- Activity [2]: Active
